The values that follow come from ChEMBL document CHEMBL4428053, “Application of a Parallel Synthetic Strategy in the Discovery of Biaryl Acyl Sulfonamides as Efficient and Selective NaV1.7 Inhibitors” (J Med Chem, 2016).

For data set [1], the target named is T1, Cytochrome P450 3A4 (Homo sapiens, UniProt P08684).
Data set [2] deals with T2, Cytochrome P450 2D6 (Homo sapiens, UniProt P10635).
Data set [3] has as its target Sodium channel protein type 9 subunit alpha (Homo sapiens, UniProt Q15858). The data set can be described thus: Inhibition of human Nav1.7 expressed in HEK293 cells incubated for 3 to 5 mins at -125 mV holding potential by electrophysiology assay. Type of data set: cell-based.
For data set [4], the target named is T2, Cytochrome P450 2D6. The source holds these as a separate data set.
Data set [5] concerns the target T3, Cytochrome P450 2C9 (Homo sapiens, UniProt P11712).
Data set [6] concerns the target T3, Cytochrome P450 2C9. The source holds these as a separate data set.
Data set [7] can be described thus: in vitro. The following applies: rat, liver microsomes. In general terms: Liver microsomes are vesicles of endoplasmic reticulum, rich in cytochrome P450 enzymes.
In data set [8] the target is T1, Cytochrome P450 3A4. This is another data set of the same source.
Data set [9] deals with Voltage-gated inwardly rectifying potassium channel KCNH2 (Homo sapiens, UniProt Q12809).
Data set [10] deals with Sodium channel protein type 5 subunit alpha (Homo sapiens, UniProt Q14524). The data set can be described thus: Inhibition of human Nav1.5 expressed in HEK293 cells incubated for 3 to 5 mins at -50 mV holding potential by electrophysiology assay. Type of data set: cell-based.
A short description of data set [11]: in vitro. The following applies: human, liver microsomes.
Data set [12] in a line: Protein binding in rat plasma at 5 uM after 45 mins by LC-MS/MS analysis. Type of data set: ADME, cell-free. The conditions noted are these: read-out: PPB.
A short description of data set [13]: Clearance in Harlan rat at 1 mg/kg, iv by LC-MS/MS analysis. Type of data set: ADME, organism-based. The following applies: in vivo. An outline of the steps:
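Male fed rats. The IV dose was given in 100% DMSO. The oral dose was given in 1% Tween 80, 2% HPMC, 97% water/NaOH (pH 8.5).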

Data set [14] is filed under the species Homo sapiens. As to the kind of experiment: Selectivity ratio of IC50 for human Nav1.5 expressed in HEK293 cells to human Nav1.7 expressed in HEK293 cells. In kind it is cell-based. In outline: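 IC50s come from PatchXpress automated electrophysiology, and the ratio divides the hNav1.5 IC50 by the hNav1.7 IC50. For hNav1.7, cells were held at a voltage giving 20-50% channel inactivation. For hNav1.5, cells were held at -50 mV on the same platform.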

Sequence of Sodium channel protein type 9 subunit alpha (Q15858 whole entry): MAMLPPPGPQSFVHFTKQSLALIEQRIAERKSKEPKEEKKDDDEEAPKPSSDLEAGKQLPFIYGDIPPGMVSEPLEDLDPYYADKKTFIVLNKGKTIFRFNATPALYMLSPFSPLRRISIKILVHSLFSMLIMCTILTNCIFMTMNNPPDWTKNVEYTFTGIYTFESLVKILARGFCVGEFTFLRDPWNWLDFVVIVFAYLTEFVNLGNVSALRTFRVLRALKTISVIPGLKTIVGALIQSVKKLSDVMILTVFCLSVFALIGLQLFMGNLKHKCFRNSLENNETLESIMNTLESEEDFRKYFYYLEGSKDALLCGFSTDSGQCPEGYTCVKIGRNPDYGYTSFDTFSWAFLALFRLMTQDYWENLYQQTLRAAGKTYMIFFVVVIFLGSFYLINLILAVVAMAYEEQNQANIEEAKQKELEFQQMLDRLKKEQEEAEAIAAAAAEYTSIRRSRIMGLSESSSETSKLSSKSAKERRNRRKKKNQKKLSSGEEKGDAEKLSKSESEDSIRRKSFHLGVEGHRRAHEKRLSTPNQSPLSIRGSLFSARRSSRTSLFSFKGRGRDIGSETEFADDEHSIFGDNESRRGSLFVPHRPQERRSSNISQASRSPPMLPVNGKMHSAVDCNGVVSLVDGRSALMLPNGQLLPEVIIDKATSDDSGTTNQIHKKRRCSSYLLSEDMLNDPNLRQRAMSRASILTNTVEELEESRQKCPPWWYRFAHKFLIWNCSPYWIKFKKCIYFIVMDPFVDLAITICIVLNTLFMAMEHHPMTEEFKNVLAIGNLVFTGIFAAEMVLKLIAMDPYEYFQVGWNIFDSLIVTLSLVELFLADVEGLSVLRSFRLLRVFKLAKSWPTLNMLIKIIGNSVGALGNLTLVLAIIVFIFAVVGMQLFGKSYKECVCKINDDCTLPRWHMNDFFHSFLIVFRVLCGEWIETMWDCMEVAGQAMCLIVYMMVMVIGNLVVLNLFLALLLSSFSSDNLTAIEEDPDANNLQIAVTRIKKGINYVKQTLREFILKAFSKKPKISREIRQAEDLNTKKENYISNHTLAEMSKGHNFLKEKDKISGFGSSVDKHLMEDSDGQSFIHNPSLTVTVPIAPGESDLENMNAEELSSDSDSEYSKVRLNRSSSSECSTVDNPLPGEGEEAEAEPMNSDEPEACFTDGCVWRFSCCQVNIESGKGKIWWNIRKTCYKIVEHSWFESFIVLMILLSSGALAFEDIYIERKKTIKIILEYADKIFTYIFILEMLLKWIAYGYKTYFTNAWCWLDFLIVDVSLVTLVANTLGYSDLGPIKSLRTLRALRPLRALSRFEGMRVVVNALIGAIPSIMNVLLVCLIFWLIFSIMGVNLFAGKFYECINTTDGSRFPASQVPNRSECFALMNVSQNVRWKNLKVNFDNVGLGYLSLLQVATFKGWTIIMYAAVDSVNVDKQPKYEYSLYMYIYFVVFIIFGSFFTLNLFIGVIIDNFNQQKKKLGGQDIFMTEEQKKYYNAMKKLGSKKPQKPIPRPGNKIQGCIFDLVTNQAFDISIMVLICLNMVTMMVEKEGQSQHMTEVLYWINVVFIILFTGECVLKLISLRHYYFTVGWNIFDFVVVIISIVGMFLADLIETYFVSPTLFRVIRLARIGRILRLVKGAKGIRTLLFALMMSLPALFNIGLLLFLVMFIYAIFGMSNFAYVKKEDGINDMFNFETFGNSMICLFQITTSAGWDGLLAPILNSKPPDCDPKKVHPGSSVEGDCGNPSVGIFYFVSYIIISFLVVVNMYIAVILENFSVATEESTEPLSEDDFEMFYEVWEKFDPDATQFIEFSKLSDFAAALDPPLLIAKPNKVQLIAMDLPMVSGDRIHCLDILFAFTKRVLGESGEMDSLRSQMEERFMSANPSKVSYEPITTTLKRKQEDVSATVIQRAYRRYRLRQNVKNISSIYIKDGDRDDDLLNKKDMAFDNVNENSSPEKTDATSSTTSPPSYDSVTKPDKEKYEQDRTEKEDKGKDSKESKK
Sequence of Sodium channel protein type 5 subunit alpha (Q14524 whole entry): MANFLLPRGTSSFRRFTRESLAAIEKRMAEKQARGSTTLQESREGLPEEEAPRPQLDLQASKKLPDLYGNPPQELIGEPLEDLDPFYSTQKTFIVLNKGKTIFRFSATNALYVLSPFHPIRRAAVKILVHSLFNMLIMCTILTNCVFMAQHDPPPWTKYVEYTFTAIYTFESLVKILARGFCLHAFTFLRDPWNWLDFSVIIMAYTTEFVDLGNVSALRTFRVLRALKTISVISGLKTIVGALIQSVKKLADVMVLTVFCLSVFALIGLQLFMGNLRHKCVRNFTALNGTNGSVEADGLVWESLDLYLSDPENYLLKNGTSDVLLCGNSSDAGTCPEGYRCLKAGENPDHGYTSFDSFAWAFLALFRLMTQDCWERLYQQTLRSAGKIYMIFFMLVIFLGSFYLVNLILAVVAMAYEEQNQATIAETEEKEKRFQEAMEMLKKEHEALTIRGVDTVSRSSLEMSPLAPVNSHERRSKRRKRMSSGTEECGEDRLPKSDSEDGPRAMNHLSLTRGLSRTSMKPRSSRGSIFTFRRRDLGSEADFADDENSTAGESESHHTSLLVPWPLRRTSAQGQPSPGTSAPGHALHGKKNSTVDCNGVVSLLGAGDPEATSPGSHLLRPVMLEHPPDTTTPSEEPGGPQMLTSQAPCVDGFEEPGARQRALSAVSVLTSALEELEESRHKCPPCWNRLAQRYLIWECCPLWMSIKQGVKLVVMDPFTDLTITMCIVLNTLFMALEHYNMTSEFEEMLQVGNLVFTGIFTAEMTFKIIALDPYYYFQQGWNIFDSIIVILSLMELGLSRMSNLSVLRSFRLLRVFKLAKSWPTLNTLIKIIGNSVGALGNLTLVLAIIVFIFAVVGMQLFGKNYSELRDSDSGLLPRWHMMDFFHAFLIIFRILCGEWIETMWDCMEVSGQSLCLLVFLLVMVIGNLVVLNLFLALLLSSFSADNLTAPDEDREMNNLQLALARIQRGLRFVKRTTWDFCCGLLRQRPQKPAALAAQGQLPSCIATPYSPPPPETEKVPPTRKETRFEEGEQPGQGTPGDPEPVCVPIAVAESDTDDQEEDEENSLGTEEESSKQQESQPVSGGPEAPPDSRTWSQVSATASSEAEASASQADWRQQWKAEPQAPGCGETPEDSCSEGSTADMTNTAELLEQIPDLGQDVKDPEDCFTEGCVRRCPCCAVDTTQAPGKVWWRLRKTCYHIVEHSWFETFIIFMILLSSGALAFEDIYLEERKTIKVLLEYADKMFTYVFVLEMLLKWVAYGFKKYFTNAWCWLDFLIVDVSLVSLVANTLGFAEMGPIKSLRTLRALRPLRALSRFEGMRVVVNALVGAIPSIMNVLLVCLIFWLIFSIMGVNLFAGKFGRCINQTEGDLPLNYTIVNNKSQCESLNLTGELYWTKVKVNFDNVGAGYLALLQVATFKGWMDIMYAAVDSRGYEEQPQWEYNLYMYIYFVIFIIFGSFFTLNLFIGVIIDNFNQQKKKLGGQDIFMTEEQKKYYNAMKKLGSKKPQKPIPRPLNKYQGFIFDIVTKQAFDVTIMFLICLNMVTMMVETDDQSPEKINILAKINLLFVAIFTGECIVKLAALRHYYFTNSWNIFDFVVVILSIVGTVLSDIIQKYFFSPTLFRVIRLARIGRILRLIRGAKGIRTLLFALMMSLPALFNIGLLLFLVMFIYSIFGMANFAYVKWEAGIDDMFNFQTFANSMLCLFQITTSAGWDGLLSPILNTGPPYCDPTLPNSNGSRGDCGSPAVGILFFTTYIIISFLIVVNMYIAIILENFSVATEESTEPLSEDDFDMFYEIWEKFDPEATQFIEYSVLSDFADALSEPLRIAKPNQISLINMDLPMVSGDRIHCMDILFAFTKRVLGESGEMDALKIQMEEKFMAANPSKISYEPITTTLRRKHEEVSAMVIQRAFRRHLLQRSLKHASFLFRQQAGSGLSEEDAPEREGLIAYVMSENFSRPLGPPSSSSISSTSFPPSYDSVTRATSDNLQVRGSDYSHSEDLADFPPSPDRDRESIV
T3 sequence (P11712 whole entry): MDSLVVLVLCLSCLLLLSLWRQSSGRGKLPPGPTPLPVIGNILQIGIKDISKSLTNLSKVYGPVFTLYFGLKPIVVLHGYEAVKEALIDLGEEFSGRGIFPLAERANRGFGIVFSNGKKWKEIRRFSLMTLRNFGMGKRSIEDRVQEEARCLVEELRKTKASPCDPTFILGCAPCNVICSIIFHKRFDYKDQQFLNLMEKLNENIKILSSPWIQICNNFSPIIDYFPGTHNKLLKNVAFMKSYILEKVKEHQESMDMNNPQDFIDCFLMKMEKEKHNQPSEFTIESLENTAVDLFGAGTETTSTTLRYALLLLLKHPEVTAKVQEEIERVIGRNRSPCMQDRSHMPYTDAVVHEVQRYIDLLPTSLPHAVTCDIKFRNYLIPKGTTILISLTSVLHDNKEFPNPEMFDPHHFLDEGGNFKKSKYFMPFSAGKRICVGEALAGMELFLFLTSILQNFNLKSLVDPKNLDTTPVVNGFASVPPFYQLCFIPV
T2 sequence (P10635 whole entry): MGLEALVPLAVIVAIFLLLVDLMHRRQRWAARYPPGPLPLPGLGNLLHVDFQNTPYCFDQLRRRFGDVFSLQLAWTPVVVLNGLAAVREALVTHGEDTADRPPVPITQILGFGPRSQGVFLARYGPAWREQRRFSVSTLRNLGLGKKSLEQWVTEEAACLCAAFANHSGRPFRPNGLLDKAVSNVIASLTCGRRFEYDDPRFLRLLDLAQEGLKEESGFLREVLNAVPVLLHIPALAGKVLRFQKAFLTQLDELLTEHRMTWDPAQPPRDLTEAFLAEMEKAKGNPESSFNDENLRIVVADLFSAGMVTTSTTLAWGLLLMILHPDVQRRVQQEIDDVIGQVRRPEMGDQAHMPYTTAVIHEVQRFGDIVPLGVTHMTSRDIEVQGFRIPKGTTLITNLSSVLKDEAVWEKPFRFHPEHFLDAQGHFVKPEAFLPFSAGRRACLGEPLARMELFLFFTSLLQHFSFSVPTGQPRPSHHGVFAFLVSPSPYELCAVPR

One may read the IC50 as the concentration that gives 50% inhibition. For orientation: microsomal CLint means a measure of how fast metabolising enzymes remove a compound, apart from limits set by blood flow. Read a low microsomal CLint as greater metabolic stability. A word on the Ki: it is the equilibrium dissociation constant of an inhibitor or competing ligand from its target. Lower therefore signals higher affinity. `CC(C)COc1ncc(-c2cc(F)c(C(=O)NS(C)(=O)=O)cc2F)cc1Cl`: the IC50 is 48.6 µM in data set [1]; over 50 µM in data set [2]; 0.53 µM in [3]; over 50 µM in data set [4]; 34.7 µM in [5]; 34.1 µM in data set [6]. Further, the values for the IC50 in data set [8] and in [10] were over 50 µM and over 30 µM, respectively. Also, the microsomal CLint at 1 µM in data set [7] amounted to 22 µL/min/mg; in data set [11], 47 µL/min/mg. Besides, the Ki in data set [9] was over 30 µM.
One may read the clearance as the volume of plasma or blood freed of the substance per unit of time. A high value points to efficient removal. Consider `COc1cc(C(=O)NS(C)(=O)=O)ccc1-c1cnc(Oc2cc(Cl)cc(Cl)c2)c(C#N)c1`, for which the fraction unbound at 0.75 h, 5 µM in [12] is under 0.001. The microsomal CLint at 1 µM in data set [7] stood at 15 µL/min/mg; in [11], 39 µL/min/mg. For the same compound, the clearance in data set [13] is 30 mL/min/kg. For the same compound, the IC50 in data set [10] was 16.1 µM.
Regarding `CS(=O)(=O)NC(=O)c1ccc2c(Oc3ccc(Cl)c(C(F)(F)F)c3)nccc2c1`, the IC50 came to 0.28 µM in [3] and 14.4 µM in [10]. Also, in data set [9], the Ki is over 30 µM. Besides, in [14], the Ratio IC50 is over 40.
As for `COc1cc(C(=O)NS(C)(=O)=O)ccc1-c1cnc(Oc2cc(Cl)cc(Cl)c2)c(Cl)c1`, the results for the IC50 in [3] and in [10] were 0.036 µM and 6 µM, respectively. For the same compound, the fraction unbound at 0.75 h, 5 µM in data set [12] is under 0.001. In addition, the microsomal CLint at 1 µM in [7] and in [11] was under 14 µL/min/mg throughout. The compound also registered a clearance in data set [13] of 9.33 to 12.2 mL/min/kg.
